Test results published in ChEMBL document CHEMBL1649165, “Activity profile in vitro of micafungin against Spanish clinical isolates of common and emerging species of yeasts and molds” (2009).
In brackets after ≈: the same amount, converted by molar mass.

Legend:
Assay type in all cases: functional
[1] = tested on: Fennellia nivea; test: Antimicrobial activity against Aspergillus niveus by broth microdilution method
Method in brief: (§1)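 Clinical mould isolates, tested by broth microdilution using the AFST-EUCAST reference method for filamentous fungi. For echinocandins, the endpoint was the minimum effective concentration: the lowest drug concentration giving aberrant hyphal growth, read with an inverted microscope.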

[2] = tested on: Exophiala jeanselmei; test: Antimicrobial activity against Exophiala jeanselmei by broth microdilution method
[3] = tested on: Lecythophora hoffmannii; test: Antimicrobial activity against Lecythophora hoffmannii by broth microdilution method; conditions: Coniochaeta hoffmannii
Method in brief: (§2)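 Filamentous fungus clinical isolates tested by the AFST-EUCAST reference broth microdilution method for moulds. For echinocandins, the endpoint was the minimum effective concentration: the lowest drug concentration giving aberrant hyphal growth, read with an inverted microscope.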

[4] = tested on: Cunninghamella bertholletiae; test: Antimicrobial activity against Cunninghamella bertholletiae by broth microdilution method; method in brief: as §1
[5] = tested on: Scytalidium hyalinum; test: Antimicrobial activity against Scytalidium hyalinum by broth microdilution method; conditions: Neoscytalidium hyalinum; method in brief: as §2
[6] = tested on: Mucor; test: Antimicrobial activity against Mucor spp.by broth microdilution method; method in brief: as §2
[7] = tested on: Beauveria bassiana; test: Antimicrobial activity against Beauveria bassiana by broth microdilution method; method in brief: as §1
[8] = tested on: Pichia kudriavzevii; test: Antimicrobial activity against Candida krusei by broth microdilution method
Method in brief: (§3)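 Clinical isolates from human patients, tested by broth microdilution using the AFST-EUCAST reference procedure for fermentative yeasts. The MIC was read per that reference method.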

[9] = tested on: Cryptococcus deneoformans; test: Antimicrobial activity against Cryptococcus neoformans var. neoformans by broth microdilution method
Method in brief: (§4)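 Clinical isolates of nonfermentative yeasts, tested by broth microdilution following EUCAST recommendations. The only change from that method was a minor modification to improve growth.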

[10] = tested on: Rhizomucor; test: Antimicrobial activity against Rhizomucor spp.by broth microdilution method; method in brief: as §2
[11] = tested on: Exophiala dermatitidis; test: Antimicrobial activity against Exophiala dermatitidis by broth microdilution method
[12] = tested on: Aspergillus versicolor; test: Antimicrobial activity against Aspergillus versicolor by broth microdilution method; method in brief: as §1
[13] = tested on: Ustilago; test: Antimicrobial activity against Ustilago spp by broth microdilution method
[14] = tested on: Saccharomyces cerevisiae; test: Antimicrobial activity against Saccharomyces cerevisiae by broth microdilution method
[15] = tested on: Fusarium solani; test: Antimicrobial activity against Fusarium solani by broth microdilution method; method in brief: as §2
[16] = tested on: Clavispora lusitaniae; test: Antimicrobial activity against Candida lusitaniae by broth microdilution method; method in brief: as §3
[17] = tested on: Candida metapsilosis; test: Antimicrobial activity against Candida metapsilosis by broth microdilution method; conditions: Lodderomyces metapsilosis; method in brief: as §3
[18] = tested on: Phialemonium curvatum; test: Antimicrobial activity against Phialemonium curvatum by broth microdilution method; conditions: Thyridium curvatum; method in brief: as §2
[19] = tested on: Naganishia albida; test: Antimicrobial activity against Cryptococcus albidus by broth microdilution method; method in brief: as §4
[20] = tested on: Debaryomyces hansenii; test: Antimicrobial activity against Candida famata by broth microdilution method; method in brief: as §3
[21] = tested on: Kazachstania pintolopesii; test: Antimicrobial activity against Candida pintolopesii by broth microdilution method; conditions: Arxiozyma pintolopesii; method in brief: as §3
[22] = Antimicrobial activity against Hormographiella aspergillata by broth microdilution method; conditions: Coprinopsis cinerea; method in brief: as §2
[23] = tested on: Coprinellus domesticus; test: Antimicrobial activity against Hormographiella verticillata by broth microdilution method; method in brief: as §2
[24] = tested on: Pichia norvegensis; test: Antimicrobial activity against Candida norvegensis by broth microdilution method; method in brief: as §3
[25] = tested on: Cladophialophora bantiana; test: Antimicrobial activity against Cladophialophora bantiana by broth microdilution method; method in brief: as §1
[26] = tested on: Trichosporon domesticum; test: Antimicrobial activity against Trichosporon mycotoxinivorans by broth microdilution method; conditions: Apiotrichum domesticum
Method in brief: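 Spanish human clinical isolates were tested as nonfermentative yeasts by broth microdilution. The method strictly followed the EUCAST recommendations, with a minor modification to improve growth, and the read-out was the MIC.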

[27] = tested on: Aspergillus; test: Antimicrobial activity against Aspergillus spp. by broth microdilution method; method in brief: as §1
[28] = tested on: Trichosporon jirovecii; test: Antimicrobial activity against Trichosporon jirovecii by broth microdilution method; conditions: Cutaneotrichosporon jirovecii
Method in brief: (§5)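 Nonfermentative yeast clinical isolates (Rhodotorula, Trichosporon) tested by broth microdilution. The EUCAST yeast recommendations were followed strictly, with one minor modification to improve growth. MIC was read as the endpoint.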

[29] = tested on: Neurospora sitophila; test: Antimicrobial activity against Chrysonilia sitophila by broth microdilution method; method in brief: as §1
[30] = tested on: Candida tropicalis; test: Antimicrobial activity against Candida tropicalis by broth microdilution method; method in brief: as §3
[31] = tested on: Paecilomyces lilacinus; test: Antimicrobial activity against Paecilomyces lilacinus by broth microdilution method; conditions: Purpureocillium lilacinum; method in brief: as §2
[32] = tested on: Trichosporon inkin; test: Antimicrobial activity against Trichosporon inkin by broth microdilution method; method in brief: as §5
[33] = tested on: Candida albicans; test: Antimicrobial activity against Candida albicans by broth microdilution method; method in brief: as §3
[34] = tested on: Candida orthopsilosis; test: Antimicrobial activity against Candida orthopsilosis by broth microdilution method; conditions: Lodderomyces orthopsilosis; method in brief: as §3
[35] = tested on: Saksenaea vasiformis; test: Antimicrobial activity against Saksenaea vasiformis by broth microdilution method; method in brief: as §2
[36] = tested on: Acremonium sp.; test: Antimicrobial activity against Acremonium sp.by broth microdilution method; method in brief: as §1
[37] = tested on: Trichosporon; test: Antimicrobial activity against Trichosporon spp. by broth microdilution method; method in brief: as §5
[38] = tested on: Scopulariopsis brevicaulis; test: Antimicrobial activity against Scopulariopsis brevicaulis by broth microdilution method; method in brief: as §2
[39] = tested on: Lichtheimia corymbifera; test: Antimicrobial activity against Mycocladus corymbiferus by broth microdilution method; method in brief: as §2
[40] = tested on: Scedosporium apiospermum; test: Antimicrobial activity against Scedosporium apiospermum by broth microdilution method; method in brief: as §2
[41] = tested on: [Candida] zeylanoides; test: Antimicrobial activity against Candida zeylanoides by broth microdilution method; conditions: Dujonia zeylanoides; method in brief: as §3
[42] = tested on: Trichosporon asahii; test: Antimicrobial activity against Trichosporon asahii by broth microdilution method; method in brief: as §5
[43] = tested on: Cladosporium; test: Antimicrobial activity against Cladosporium spp. by broth microdilution method; method in brief: as §1
[44] = tested on: Aspergillus ustus; test: Antimicrobial activity against Aspergillus ustus by broth microdilution method; method in brief: as §1

Work on `C[C@@H]1[C@H](O)[C@@H](C)/C=C/C=C/C=C/C=C/C=C/C=C/C=C/[C@H](O[C@@H]2O[C@H](C)[C@@H](O)[C@H](N)[C@@H]2O)C[C@@H]2O[C@](O)(C[C@@H](O)C[C@@H](O)[C@H](O)CC[C@@H](O)C[C@@H](O)CC(=O)O[C@H]1C)C[C@H](O)[C@H]2C(=O)O` [AMPHOTERICIN B] yielded an MIC50 [1] of 0.5 µg/mL (≈ 0.541 µM), an MIC90 [1] of over 16 µg/mL and an MIC50 [2] of 0.25 µg/mL (≈ 0.271 µM). The MIC90 [2] was 1 µg/mL (≈ 1.08 µM), the MIC50 [3] was 0.25 µg/mL (≈ 0.271 µM) and the MIC90 [3] was 1 µg/mL (≈ 1.08 µM). The MIC50 [4] was 2 µg/mL (≈ 2.16 µM), the MIC90 [4] was over 16 µg/mL and the MIC50 [5] was 0.25 µg/mL (≈ 0.271 µM). The MIC90 [5] was 1 µg/mL (≈ 1.08 µM), the MIC50 [6] was 0.12 µg/mL (≈ 0.13 µM) and the MIC90 [6] was 1 µg/mL (≈ 1.08 µM). It also gave an MIC50 [7] of 0.5 µg/mL (≈ 0.541 µM), an MIC90 [7] of over 16 µg/mL and an MIC50 [8] of 0.5 µg/mL (≈ 0.541 µM). It also gave an MIC90 [8] of 0.5 µg/mL (≈ 0.541 µM), an MIC50 [9] of 0.12 µg/mL (≈ 0.13 µM) and an MIC90 [9] of 2 µg/mL (≈ 2.16 µM). The MIC50 [10] was 2 µg/mL (≈ 2.16 µM), the MIC90 [10] was over 16 µg/mL and the MIC50 [11] was 0.25 µg/mL (≈ 0.271 µM). It also gave an MIC90 [11] of 1 µg/mL (≈ 1.08 µM), an MIC50 [12] of 1 µg/mL (≈ 1.08 µM) and an MIC90 [12] of 2 µg/mL (≈ 2.16 µM). For the same compound, the MIC50 [13] was 0.5 µg/mL (≈ 0.541 µM), the MIC90 [13] was 8 µg/mL (≈ 8.66 µM) and the MIC50 [14] was 0.12 µg/mL (≈ 0.13 µM). For the same compound, the MIC90 [14] was 0.25 µg/mL (≈ 0.271 µM), the MIC50 [15] was 1 µg/mL (≈ 1.08 µM) and the MIC90 [15] was 2 µg/mL (≈ 2.16 µM). The MIC50 [16] was 0.06 µg/mL (≈ 0.0649 µM), the MIC90 [16] was 0.12 µg/mL (≈ 0.13 µM) and the MIC50 [17] was 0.12 µg/mL (≈ 0.13 µM). For the same compound, the MIC90 [17] was 1 µg/mL (≈ 1.08 µM), the MIC50 [18] was 0.5 µg/mL (≈ 0.541 µM) and the MIC90 [18] was over 16 µg/mL. For the same compound, the MIC50 [19] was 0.5 µg/mL (≈ 0.541 µM), the MIC90 [19] was 8 µg/mL (≈ 8.66 µM) and the MIC50 [20] was 0.12 µg/mL (≈ 0.13 µM). It also gave an MIC90 [20] of 1 µg/mL (≈ 1.08 µM), an MIC50 [21] of 0.12 µg/mL (≈ 0.13 µM) and an MIC90 [21] of 1 µg/mL (≈ 1.08 µM). It also gave an MIC50 [22] of 0.5 µg/mL (≈ 0.541 µM), an MIC90 [22] of over 16 µg/mL and an MIC50 [23] of 0.5 µg/mL (≈ 0.541 µM). The MIC90 [23] was over 16 µg/mL, the MIC50 [24] was 0.12 µg/mL (≈ 0.13 µM) and the MIC90 [24] was 1 µg/mL (≈ 1.08 µM). The MIC50 [25] was 0.25 µg/mL (≈ 0.271 µM), the MIC90 [25] was 1 µg/mL (≈ 1.08 µM) and the MIC50 [26] was 0.5 µg/mL (≈ 0.541 µM). It also gave an MIC90 [26] of 8 µg/mL (≈ 8.66 µM), an MIC50 [27] of 0.5 µg/mL (≈ 0.541 µM) and an MIC90 [27] of over 16 µg/mL. For the same compound, the MIC50 [28] was 0.5 µg/mL (≈ 0.541 µM), the MIC90 [28] was 8 µg/mL (≈ 8.66 µM) and the MIC50 [29] was 0.5 µg/mL (≈ 0.541 µM). For the same compound, the MIC90 [29] was over 16 µg/mL, the MIC50 [30] was 0.12 µg/mL (≈ 0.13 µM) and the MIC90 [30] was 0.25 µg/mL (≈ 0.271 µM). The MIC50 [31] was over 16 µg/mL, the MIC90 [31] was over 16 µg/mL and the MIC50 [32] was 0.12 µg/mL (≈ 0.13 µM). The MIC90 [32] was 1 µg/mL (≈ 1.08 µM), the MIC50 [33] was 0.06 µg/mL (≈ 0.0649 µM) and the MIC90 [33] was 0.12 µg/mL (≈ 0.13 µM). For the same compound, the MIC50 [34] was 0.12 µg/mL (≈ 0.13 µM), the MIC90 [34] was 1 µg/mL (≈ 1.08 µM) and the MIC50 [35] was 2 µg/mL (≈ 2.16 µM). It also gave an MIC90 [35] of over 16 µg/mL, an MIC50 [36] of 4 µg/mL (≈ 4.33 µM) and an MIC90 [36] of over 16 µg/mL. For the same compound, the MIC50 [37] was 0.5 µg/mL (≈ 0.541 µM), the MIC90 [37] was 8 µg/mL (≈ 8.66 µM) and the MIC50 [38] was 0.5 µg/mL (≈ 0.541 µM). For the same compound, the MIC90 [38] was over 16 µg/mL, the MIC50 [39] was 0.12 µg/mL (≈ 0.13 µM) and the MIC90 [39] was 0.25 µg/mL (≈ 0.271 µM). For the same compound, the MIC50 [40] was 4 µg/mL (≈ 4.33 µM), the MIC90 [40] was over 16 µg/mL and the MIC50 [41] was 0.12 µg/mL (≈ 0.13 µM). For the same compound, the MIC90 [41] was 1 µg/mL (≈ 1.08 µM), the MIC50 [42] was 8 µg/mL (≈ 8.66 µM) and the MIC90 [42] was over 16 µg/mL. It also gave an MIC50 [43] of 0.25 µg/mL (≈ 0.271 µM), an MIC90 [43] of 1 µg/mL (≈ 1.08 µM) and an MIC50 [44] of 0.5 µg/mL (≈ 0.541 µM). It also gave an MIC90 [44] of over 16 µg/mL.
